ChEMBL document CHEMBL1137056, “Synthesis of fluorinated analogues of SJG-136 and their DNA-binding potential” (Bioorg Med Chem Lett, 2004)

Tests used:
Type in all cases: functional
Bos taurus [1] = organism: Bos taurus; assay: Increase in melting point temperature after 36 hr of incubation [1:5] as measurement of DNA binding affinity using calf thymus DNA
How it was run: (§1)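 Thermal denaturation of calf thymus DNA, 100 µM DNA with 20 µM ligand (1:5 ligand:DNA molar ratio). Buffer was aqueous 10 mM sodium phosphate with 1 mM EDTA, pH 7.00. Mixtures were incubated at 37°C for the stated time, then the shift in helix melting temperature versus DNA alone was recorded. DNA-only Tm is the mean of 10 determinations.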

Bos taurus [2] = organism: Bos taurus; assay: Increase in melting point temperature after 0h of incubation [1:5 ratio] as measurement of DNA binding affinity using calf thymus DNA; how it was run: as §1
Bos taurus [3] = organism: Bos taurus; assay: Increase in melting point temperature after 18 hr of incubation [1:5] as measurement of DNA binding affinity using calf thymus DNA; how it was run: as §1

Row | Compound | ΔTm (Bos taurus [1]) | ΔTm (Bos taurus [2]) | ΔTm (Bos taurus [3])
1 | COc1cc2c(cc1OCCCOc1cc3c(cc1OC)C(=O)N1CC(=C(F)F)C[C@H]1C=N3)N=C[C@@H]1CC(=C(F)F)CN1C2=O | 24.9 °C | 20.8 °C | 24.6 °C
2 | COc1cc2c(cc1O)N=C[C@@H]1CC(=C(F)F)CN1C2=O | 2.2 °C | 1 °C | 1.7 °C
3 | COc1cc2c(cc1O)N=C[C@@H]1CCCN1C2=O | 0.7 °C | 0.3 °C | 0.7 °C
4 | COc1cc2c(cc1OCCCCCOc1cc3c(cc1OC)C(=O)N1CC(=C(F)F)C[C@H]1C=N3)N=C[C@@H]1CC(=C(F)F)CN1C2=O | 21.3 °C | 16.2 °C | 19.2 °C
5 | COc1cc2c(cc1OCCCCOc1cc3c(cc1OC)C(=O)N1CC(=C(F)F)C[C@H]1C=N3)N=C[C@@H]1CC(=C(F)F)CN1C2=O | 6.5 °C | 2.1 °C | 5.2 °C
6 | COc1cc2c(cc1OCCCOc1cc3c(cc1OC)C(=O)N1CCC[C@H]1C=N3)N=C[C@@H]1CCCN1C2=O | 15.7 °C | 10.2 °C | 15.1 °C
7 | C=C1C[C@H]2C=Nc3cc(OCCCOc4cc5c(cc4OC)C(=O)N4CC(=C)C[C@H]4C=N5)c(OC)cc3C(=O)N2C1 | – | 25.7 °C | 33.6 °C
